Measured values: ChEMBL document CHEMBL1123281, “Synthesis and rat lens aldose reductase inhibitory activity of some benzopyran-2-ones” (J Med Chem, 1986)

What follows are molecules tested against T1, Aldo-keto reductase family 1 member B1 (Rattus norvegicus, UniProt P07943) (assay: Compound was tested for inhibitory concentration against rat lens aldose reductase (noncompetitive inhibition type)).
In short: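 Crude supernatant from 50 rat lenses homogenized in distilled water, centrifuged 10 000 rpm, 10 min, 0–5 °C. Read-out was NADPH decrease at 340 nm over 5 min in 0.1 M phosphate pH 6.2, 0.104 mM NADPH, 10 mM DL-glyceraldehyde. IC50 came from least-squares log dose–response fits, using ≥4 concentrations ×4 replicates. Inhibition type was read from double-reciprocal plots with 0.0625–1.0 mM substrate.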
An IC50 of 0.15 µM was found for `O=C(O)Cc1cc(=O)oc2cc(O)ccc12` in this work.
An IC50 of 2.1 µM was found for `COc1ccc2c(CCC(=O)O)cc(=O)oc2c1` in this work.
An IC50 of 62 µM was found for `Cc1cc(=O)oc2cc(O)ccc12` [HYMECROMONE] in this work.
An IC50 of 32 µM was found for `O=C(O)Cc1cccc2ccccc12` in this work.
An IC50 of 0.37 µM was found for `COc1ccc2c(CC(=O)O)cc(=O)oc2c1` in this work.
An IC50 of 17 µM was found for `Cc1cc(=O)oc2cc(O)cc(O)c12` [5,7-DIHYDROXY-4-METHYLCOUMARIN] in this work.
An IC50 of 0.26 µM was found for `O=C(O)Cc1cc(=O)oc2cc(O)cc(O)c12` in this work.
An IC50 of 61 µM was found for `CC(=O)Oc1ccc2c(CC(=O)O)cc(=O)oc2c1` in this work.

What follows are molecules tested against T1, Aldo-keto reductase family 1 member B1 (assay: Compound was tested for inhibitory concentration against rat lens aldose reductase (uncompetitive inhibition type)).
An IC50 of 0.14 µM was found for `O=C(O)Cc1cc(=O)oc2c1ccc1ccccc12` in this work.
An IC50 of 38 µM was found for `COC(=O)Cc1cc(=O)oc2cc(O)ccc12` in this work.
An IC50 of 11 µM was found for `COc1ccc2c(C(=O)O)cc(=O)oc2c1` in this work.
An IC50 of 0.02 µM was found for `O=C(O)Cc1cc(=O)oc2ccc3ccccc3c12` in this work.
An IC50 of 0.6 µM was found for `O=C(O)Cc1cc(=O)oc2ccccc12` in this work.
An IC50 of 10 µM was found for `NC(=O)Cc1cc(=O)oc2cc(O)ccc12` in this work.
An IC50 of 4.4 µM was found for `COc1ccc2c(/C=C/C(=O)O)cc(=O)oc2c1` in this work.
An IC50 of 10 µM was found for `Cc1cc(=O)oc2c(O)c(O)ccc12` [4-METHYLDAPHNETIN] in this work.
An IC50 of 0.24 µM was found for `CCc1ccc2c(CC(=O)O)cc(=O)oc2c1` in this work.
An IC50 of 0.56 µM was found for `O=C(O)Cc1cc(=O)oc2cc(Cl)ccc12` in this work.

These molecules were tested against Aldo-keto reductase family 1 member B1 (Rattus norvegicus) (UniProt P07943) (assay: Compound was tested for percent inhibition at 10 e-4 M against rat lens aldose reductase).
In short: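 Single-concentration screen at 100 μM against crude rat lens supernatant. The reaction mix was 0.1 M phosphate pH 6.2, 0.104 mM NADPH and 10 mM DL-glyceraldehyde, started with substrate. NADPH loss was followed at 340 nm for 5 min, with inhibitor included in the blanks. Percent inhibition compares the rate with a substrate-only control. Final Me2SO was ≤1%.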
An inhibition of 10% was found for `Cc1cc(=O)oc2cc(Cl)ccc12` in this work.
An inhibition of 13% was found for `CC(=O)Oc1ccc2c(C)cc(=O)oc2c1` in this work.
An inhibition of 16% was found for `CCc1ccc2c(C)cc(=O)oc2c1` in this work.
An inhibition of 22% was found for `Cc1cc(=O)oc2ccc(O)cc12` in this work.
An inhibition of 19% was found for `Cc1cc(=O)oc2ccccc12` in this work.
An inhibition of 21% was found for `COc1ccc2c(C)cc(=O)oc2c1` in this work.
